# ChEMBL document CHEMBL4706575, “Nonpeptidic quinazolinone derivatives as dual nucleotide-binding oligomerization domain-like receptor 1/2 antagonists for adjuvant cancer chemotherapy” (Eur J Med Chem, 2020)
# Activity calls are given as the source filed them. No cut-off for these calls is given here.
# Columns and labels:
# [1] = target: T1, Nucleotide-binding oligomerization domain-containing protein 1 (Homo sapiens) (UniProt Q9Y239); assay: (§1) Antagonist activity at NOD1 in HEK-Blue hNOD1 cells assessed as inhibition of C12-iE-DAP-induced NFkappaB activation-mediated SEAP release preincubated for 3 hrs followed by C12-iE-DAP addition and measured after 20 hrs by spectrophotometric method; type: cell-based; conditions: filed as antagonist, time 23.0 hrs
# T1 sequence (whole entry): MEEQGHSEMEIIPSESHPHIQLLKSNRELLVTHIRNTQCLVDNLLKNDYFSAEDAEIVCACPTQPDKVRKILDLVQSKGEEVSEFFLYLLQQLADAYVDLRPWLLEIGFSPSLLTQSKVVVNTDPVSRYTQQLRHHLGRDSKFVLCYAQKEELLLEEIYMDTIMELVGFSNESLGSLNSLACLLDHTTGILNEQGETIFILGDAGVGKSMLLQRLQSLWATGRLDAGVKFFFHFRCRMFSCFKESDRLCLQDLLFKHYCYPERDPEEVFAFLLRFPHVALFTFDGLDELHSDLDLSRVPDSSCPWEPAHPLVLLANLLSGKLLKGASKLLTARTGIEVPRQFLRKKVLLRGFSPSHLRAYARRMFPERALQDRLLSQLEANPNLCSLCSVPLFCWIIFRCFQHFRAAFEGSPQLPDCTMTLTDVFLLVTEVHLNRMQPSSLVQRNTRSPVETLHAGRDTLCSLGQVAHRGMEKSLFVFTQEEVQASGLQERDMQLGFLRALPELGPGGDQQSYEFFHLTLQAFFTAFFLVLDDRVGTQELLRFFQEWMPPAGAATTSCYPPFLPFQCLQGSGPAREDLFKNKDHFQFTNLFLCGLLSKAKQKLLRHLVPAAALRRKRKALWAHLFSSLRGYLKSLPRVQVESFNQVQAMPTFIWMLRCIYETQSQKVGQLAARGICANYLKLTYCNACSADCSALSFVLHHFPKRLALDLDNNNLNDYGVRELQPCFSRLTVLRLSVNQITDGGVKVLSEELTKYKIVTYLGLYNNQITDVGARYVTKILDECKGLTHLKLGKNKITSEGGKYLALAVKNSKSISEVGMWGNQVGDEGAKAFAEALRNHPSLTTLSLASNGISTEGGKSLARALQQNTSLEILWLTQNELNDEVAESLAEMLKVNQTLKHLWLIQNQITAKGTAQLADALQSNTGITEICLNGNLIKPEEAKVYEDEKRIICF
# [2] = target: T2, Nucleotide-binding oligomerization domain-containing protein 1 (Homo sapiens, UniProt Q9Y239); assay: as §1; type: cell-based
# T2 sequence (Q9Y239 whole entry): T1 sequence (whole entry)
# [3] = target: T3, Nucleotide-binding oligomerization domain-containing protein 2 (Homo sapiens, UniProt Q9HC29); assay: Antagonist activity at NOD2 in HEK-Blue hNOD2 cells assessed as inhibition of MDP-induced NFkappaB activation-mediated SEAP release preincubated for 3 hrs followed by MDP addition and measured after 20 hrs by spectrophotometric method; type: cell-based
# T3 sequence (Q9HC29 whole entry, the tested form may be a part): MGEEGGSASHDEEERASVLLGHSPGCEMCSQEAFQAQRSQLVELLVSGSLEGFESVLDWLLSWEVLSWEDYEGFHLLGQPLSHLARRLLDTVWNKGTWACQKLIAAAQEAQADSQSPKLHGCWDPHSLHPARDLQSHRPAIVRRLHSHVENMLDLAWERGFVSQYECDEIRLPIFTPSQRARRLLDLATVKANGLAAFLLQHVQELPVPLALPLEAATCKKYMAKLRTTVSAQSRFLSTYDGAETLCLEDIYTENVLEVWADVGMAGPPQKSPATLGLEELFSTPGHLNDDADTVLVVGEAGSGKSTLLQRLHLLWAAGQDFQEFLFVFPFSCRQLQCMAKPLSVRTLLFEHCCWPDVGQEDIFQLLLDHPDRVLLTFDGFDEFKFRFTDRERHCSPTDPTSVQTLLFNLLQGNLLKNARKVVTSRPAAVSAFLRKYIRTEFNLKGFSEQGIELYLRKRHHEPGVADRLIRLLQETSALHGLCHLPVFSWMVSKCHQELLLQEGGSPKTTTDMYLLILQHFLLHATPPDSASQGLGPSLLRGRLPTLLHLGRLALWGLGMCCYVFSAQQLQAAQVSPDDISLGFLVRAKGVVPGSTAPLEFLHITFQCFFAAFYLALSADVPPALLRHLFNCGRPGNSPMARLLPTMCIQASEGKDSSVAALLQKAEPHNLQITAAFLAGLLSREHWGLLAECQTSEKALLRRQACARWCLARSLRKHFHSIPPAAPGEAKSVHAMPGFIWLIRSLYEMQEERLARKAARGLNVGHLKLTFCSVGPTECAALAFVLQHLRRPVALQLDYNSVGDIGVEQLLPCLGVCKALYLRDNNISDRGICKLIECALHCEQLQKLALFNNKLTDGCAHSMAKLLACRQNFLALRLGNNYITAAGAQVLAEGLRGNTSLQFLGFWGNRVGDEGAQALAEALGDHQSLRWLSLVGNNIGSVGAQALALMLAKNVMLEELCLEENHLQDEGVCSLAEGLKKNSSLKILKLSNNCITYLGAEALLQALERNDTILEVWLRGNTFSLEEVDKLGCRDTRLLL
# Procedure, shortened: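 HEK-Blue hNOD2 cells preincubated 3 h with a range of concentrations, then MDP 100 ng/mL for 20 h. SEAP quantified. SRB assay run to exclude cytotoxicity. IC50 by nonlinear semi-logarithmic fit, mean ± SD, n = 3.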
# [4] = target: T1, Nucleotide-binding oligomerization domain-containing protein 1 (Homo sapiens); assay: Antagonist activity at NOD1 in human THP-1 cells assessed as inhibition of C12-iE-DAP-induced increase in RIP2 phosphorylation at 1 to 10 uM preincubated for 1 hr followed by C12-iE-DAP addition and measured after 30 mins by Western blot analysis; type: cell-based; conditions: filed as antagonist, dose 1-10 µM, time 1.5 hrs
# Procedure, shortened: (§2)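 Serum-starved THP-1 cells pretreated with compound (1.0 or 10 µM) or without for 1 h. Then C12-iE-DAP 500 ng/mL (NOD1) or MDP (NOD2) for 30 min. Lysed in cold whole-cell buffer. Western blot for IκBα and for total and phospho RIP2, IKKα/β, p65, JNK, p38 and ERK1/2. β-actin as loading control.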
# [5] = target: T1, Nucleotide-binding oligomerization domain-containing protein 1 (Homo sapiens); assay: Antagonist activity at NOD1 in human THP-1 cells assessed as inhibition of C12-iE-DAP-induced increase in p65 phosphorylation at 1 to 10 uM preincubated for 1 hr followed by C12-iE-DAP addition and measured after 30 mins by Western blot analysis; type: cell-based; conditions: filed as antagonist, dose 1-10 µM, time 1.5 hrs; procedure, shortened: as §2
# [6] = target: T1, Nucleotide-binding oligomerization domain-containing protein 1 (Homo sapiens); assay: Antagonist activity at NOD1 in human THP-1 cells assessed as inhibition of C12-iE-DAP-induced increase in JNK phosphorylation at 1 to 10 uM preincubated for 1 hr followed by C12-iE-DAP addition and measured after 30 mins by Western blot analysis; type: cell-based; conditions: filed as antagonist, dose 1-10 µM, time 1.5 hrs; procedure, shortened: as §2
# [7] = target: T1, Nucleotide-binding oligomerization domain-containing protein 1 (Homo sapiens); assay: Antagonist activity at NOD1 in human THP-1 cells assessed as inhibition of C12-iE-DAP-induced IkappaBalpha degradation at 1 to 10 uM preincubated for 1 hr followed by C12-iE-DAP addition and measured after 30 mins by Western blot analysis; type: cell-based; conditions: filed as antagonist, dose 1-10 µM, time 1.5 hrs; procedure, shortened: as §2
# [8] = target: T3, Nucleotide-binding oligomerization domain-containing protein 2; assay: Antagonist activity at NOD2 in human THP-1 cells assessed as inhibition of MDP-induced increase in IKKalpha/beta phosphorylation preincubated for 1 hr followed by MDP addition and measured after 30 mins by Western blot analysis; type: cell-based; conditions: filed as antagonist, dose 1-10 µM, time 1.5 hrs; procedure, shortened: as §2
# [9] = target: T3, Nucleotide-binding oligomerization domain-containing protein 2; assay: Antagonist activity at NOD2 in human THP-1 cells assessed as inhibition of MDP-induced increase in p65 phosphorylation preincubated for 1 hr followed by MDP addition and measured after 30 mins by Western blot analysis; type: cell-based; conditions: filed as antagonist, dose 1-10 µM, time 1.5 hrs; procedure, shortened: as §2
# [10] = target: T3, Nucleotide-binding oligomerization domain-containing protein 2; assay: Antagonist activity at NOD2 in human THP-1 cells assessed as inhibition of MDP-induced increase in p38 phosphorylation preincubated for 1 hr followed by MDP addition and measured after 30 mins by Western blot analysis; type: cell-based; conditions: filed as antagonist, dose 1-10 µM, time 1.5 hrs; procedure, shortened: as §2
# [11] = target: T3, Nucleotide-binding oligomerization domain-containing protein 2; assay: Antagonist activity at NOD2 in human THP-1 cells assessed as inhibition of MDP-induced IkappaBalpha degradation preincubated for 1 hr followed by MDP addition and measured after 30 mins by Western blot analysis; type: cell-based; conditions: filed as antagonist, dose 1-10 µM, time 1.5 hrs; procedure, shortened: as §2
# [12] = target: T1, Nucleotide-binding oligomerization domain-containing protein 1 (Homo sapiens); assay: Antagonist activity at NOD1 in human THP-1 cells assessed as inhibition of C12-iE-DAP-induced IL6 mRNA expression preincubated for 1 hr followed by C12-iE-DAP addition and measured after 90 mins by qRT-PCR analysis; type: cell-based; conditions: filed as antagonist, dose 1-10 µM, time 150.0 min
# Procedure, shortened: (§3)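 THP-1 cells in RPMI-1640 with 10% FBS, treated with compound (1.0 or 10 µM) or vehicle for 1 h. Then stimulated 90 min with C12-iE-DAP 500 ng/mL (NOD1) or MDP (NOD2). IL-6, TNF-α and IL-8 mRNA measured by qRT-PCR. Mean ± SD, n = 6, two-tailed t-test.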
# [13] = target: T1, Nucleotide-binding oligomerization domain-containing protein 1 (Homo sapiens); assay: Antagonist activity at NOD1 in human THP-1 cells assessed as inhibition of C12-iE-DAP-induced IL8 mRNA expression preincubated for 1 hr followed by C12-iE-DAP addition and measured after 90 mins by qRT-PCR analysis; type: cell-based; conditions: filed as antagonist, dose 1-10 µM, time 150.0 min; procedure, shortened: as §3
# [14] = system: B16-F10; assay: Potentiation of paclitaxel-induced antitumor activity against mouse B16-F10 cells implanted in C57BL/6 mouse assessed as tumor growth inhibition at 50 mg/kg, iv administered every other day for 15 days measured 24 hrs post last dose (reference value: 64.07%); type: functional; conditions: 384 h, time 16 day, read-out: TGI
# [15] = Toxicity in mouse B16-F10 cells implanted C57BL/6 mouse assessed as change in body weight at 50 mg/kg, iv administered every other day for 15 days; type: organism-based; conditions: in vivo, 360 h, time 15 day
structure (smiles),measurement,setting,value
O=C(NCCCOc1ccc(C(F)(F)F)cc1)c1cc2ncn(CC(=O)N3CCCC(F)(F)C3)c(=O)c2cc1-c1cccc(Cl)c1,inhibition,[1],Dose-dependent effect
same,IC50,[2],1130 nM
same,IC50,[3],770 nM
same,inhibition,"[3]; filed as antagonist, time 23.0 hrs",Dose-dependent effect
same,inhibition,[4],Active
same,inhibition,[5],Active
same,inhibition,[6],Active
same,inhibition,[7],Active
same,inhibition,[8],Dose-dependent effect
same,inhibition,[9],Dose-dependent effect
same,inhibition,[10],Dose-dependent effect
same,inhibition,[11],Dose-dependent effect
same,inhibition,[12],Dose-dependent effect
same,inhibition,[13],Dose-dependent effect
same,inhibition in vivo at 50 mg/kg,[14],85.5%
same,Activity,[15],Non-Toxic
